In ChEMBL document CHEMBL1149276, “Inhibition of Streptococcus suis adhesion by dendritic galabiose compounds at low nanomolar concentration” (J Med Chem, 2004):
≈ marks a conversion by molar mass, not a printed value.

Experiments:
[1] = tested on: Streptococcus suis; test: Inhibition of Streptococcus suis 628 binding to pigeon ovomucoid by surface plasmon resonance assay; format: functional, organism-based
Method in brief: (§1)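 SPR competition format. S. suis was cultured in THY broth at 37 °C without shaking. Bacteria were incubated 5 min with inhibitor dilutions in HBS-P buffer, then injected over the sensor chip. The surface was regenerated with 10 mM NaOH between injections. Data from repeated experiments were normalized 0–100 to build inhibition curves. Line 7 expresses potency relative to the monovalent reference.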

[2] = tested on: Streptococcus suis; test: Relative potency against Streptococcus suis 628 mediated hemagglutinination of human erythrocytes measured as IC50 for monovalent galobiose compound to the multivalent compound; format: functional
Method in brief: (§2)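 Hemagglutination MIC read-out. Bacteria (THY broth, 37 °C, static) were preincubated 5 min at room temperature with twofold inhibitor dilutions. Sialidase-treated 5% human erythrocytes were added and agglutination was scored visually after 1 h on ice. Potency is expressed relative to the monovalent reference galabioside.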

[3] = tested on: Streptococcus suis; test: Inhibition of Streptococcus suis 836 mediated hemagglutinination of human erythrocytes; format: functional
Method in brief: (§3)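 S. suis grown in THY broth at 37 °C without shaking. Twofold dilutions of galabiose compound were preincubated with equal volumes of bacteria for 5 min at room temperature. Then 5% sialidase-treated human erythrocytes were added. After 1 h on ice, agglutination was scored visually. MIC was taken as the lowest concentration giving complete inhibition.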

[4] = tested on: Streptococcus suis; test: Relative potency against Streptococcus suis 836 mediated hemagglutinination of human erythrocytes measured as IC50 for monovalent galobiose compound to the multivalent compound; format: functional; method in brief: as §2
[5] = tested on: Streptococcus suis; test: Inhibition of Streptococcus suis 628 mediated hemagglutinination of human erythrocytes; format: functional; method in brief: as §3
[6] = tested on: Streptococcus suis; test: Relative potency for against treptococcus suis 628 binding to pigeon ovomucoid by surface plasmon resonance assay measured as IC50 for monovalent galobiose compound to the multivalent compound; format: functional; method in brief: as §1
[7] = tested on: Streptococcus suis; test: Inhibition of Streptococcus suis 628 binding to pigeon ovomucoid by ELISA; format: functional, organism-based

Row | SMILES | IC50 [1] [µM] | Ratio IC50 [2] | MIC [3] [µM] | Ratio IC50 [4] | MIC [5] [µM] | Ratio IC50 [6] | IC50 [7] [µM]
1 | COC(=O)c1cc(OCCNC(=O)COCC(=O)NCCCO[C@@H]2O[C@H](CO)[C@H](O[C@H]3O[C@H](CO)[C@H](O)[C@H](O)[C@H]3O)[C@H](O)[C@H]2O)cc(OCCNC(=O)COCC(=O)NCCCO[C@@H]2O[C@H](CO)[C@H](O[C@H]3O[C@H](CO)[C@H](O)[C@H](O)[C@H]3O)[C@H](O)[C@H]2O)c1 | 0.235 | 150 | 0.07 (≈ 0.0874 µg/mL) | 22 | 0.006 (≈ 0.0075 µg/mL) | 8 | –
2 | O=C(COCC(=O)NCCCO[C@@H]1O[C@H](CO)[C@H](O[C@H]2O[C@H](CO)[C@H](O)[C@H](O)[C@H]2O)[C@H](O)[C@H]1O)NCC#Cc1ccc(C#CCNC(=O)COCC(=O)NCCCO[C@@H]2O[C@H](CO)[C@H](O[C@H]3O[C@H](CO)[C@H](O)[C@H](O)[C@H]3O)[C@H](O)[C@H]2O)cc1 | 0.309 | 128 | 0.09 (≈ 0.106 µg/mL) | 18 | 0.007 (≈ 0.00825 µg/mL) | 6 | –
3 | COC(=O)c1cc(OCCNC(=O)c2cc(OCCNC(=O)COCC(=O)NCCCO[C@@H]3O[C@H](CO)[C@H](O[C@H]4O[C@H](CO)[C@H](O)[C@H](O)[C@H]4O)[C@H](O)[C@H]3O)cc(OCCNC(=O)COCC(=O)NCCCO[C@@H]3O[C@H](CO)[C@H](O[C@H]4O[C@H](CO)[C@H](O)[C@H](O)[C@H]4O)[C@H](O)[C@H]3O)c2)cc(OCCNC(=O)c2cc(OCCNC(=O)COCC(=O)NCCCO[C@@H]3O[C@H](CO)[C@H](O[C@H]4O[C@H](CO)[C@H](O)[C@H](O)[C@H]4O)[C@H](O)[C@H]3O)cc(OCCNC(=O)COCC(=O)NCCCO[C@@H]3O[C@H](CO)[C@H](O[C@H]4O[C@H](CO)[C@H](O)[C@H](O)[C@H]4O)[C@H](O)[C@H]3O)c2)c1 | 0.007 | 450 | 0.04 (≈ 0.108 µg/mL) | 40 | 0.002 (≈ 0.00538 µg/mL) | 256 | –
4 | COC(=O)c1cccc(OCCNC(=O)COCC(=O)NCCCO[C@@H]2O[C@H](CO)[C@H](O[C@H]3O[C@H](CO)[C@H](O)[C@H](O)[C@H]3O)[C@H](O)[C@H]2O)c1 | 1.8 | – | 1.6 (≈ 1.11 µg/mL) | – | 0.9 (≈ 0.623 µg/mL) | – | 45
5 | O=C(CCN(CCNC(=O)CCN(CCC(=O)NCCN(CCC(=O)NCCNC(=O)COCC(=O)NCCCO[C@@H]1O[C@H](CO)[C@H](O[C@H]2O[C@H](CO)[C@H](O)[C@H](O)[C@H]2O)[C@H](O)[C@H]1O)CCC(=O)NCCNC(=O)COCC(=O)NCCCO[C@@H]1O[C@H](CO)[C@H](O[C@H]2O[C@H](CO)[C@H](O)[C@H](O)[C@H]2O)[C@H](O)[C@H]1O)CCN(CCC(=O)NCCN(CCC(=O)NCCNC(=O)COCC(=O)NCCCO[C@@H]1O[C@H](CO)[C@H](O[C@H]2O[C@H](CO)[C@H](O)[C@H](O)[C@H]2O)[C@H](O)[C@H]1O)CCC(=O)NCCNC(=O)COCC(=O)NCCCO[C@@H]1O[C@H](CO)[C@H](O[C@H]2O[C@H](CO)[C@H](O)[C@H](O)[C@H]2O)[C@H](O)[C@H]1O)CCC(=O)NCCN(CCC(=O)NCCNC(=O)COCC(=O)NCCCO[C@@H]1O[C@H](CO)[C@H](O[C@H]2O[C@H](CO)[C@H](O)[C@H](O)[C@H]2O)[C@H](O)[C@H]1O)CCC(=O)NCCNC(=O)COCC(=O)NCCCO[C@@H]1O[C@H](CO)[C@H](O[C@H]2O[C@H](CO)[C@H](O)[C@H](O)[C@H]2O)[C@H](O)[C@H]1O)CCC(=O)NCCNC(=O)COCC(=O)NCCCO[C@@H]1O[C@H](CO)[C@H](O[C@H]2O[C@H](CO)[C@H](O)[C@H](O)[C@H]2O)[C@H](O)[C@H]1O)NCCNC(=O)COCC(=O)NCCCO[C@@H]1O[C@H](CO)[C@H](O[C@H]2O[C@H](CO)[C@H](O)[C@H](O)[C@H]2O)[C@H](O)[C@H]1O | 0.007 | 3000 | 0.002 (≈ 0.0108 µg/mL) | 800 | 0.0003 (≈ 0.00162 µg/mL) | 256 | –
6 | COC(=O)c1cc(OCCNC(=O)COCC(=O)NCCCOCCOCCOCCCNC(=O)COCC(=O)NCCCO[C@@H]2O[C@H](CO)[C@H](O[C@H]3O[C@H](CO)[C@H](O)[C@H](O)[C@H]3O)[C@H](O)[C@H]2O)cc(OCCNC(=O)COCC(=O)NCCCOCCOCCOCCCNC(=O)COCC(=O)NCCCO[C@@H]2O[C@H](CO)[C@H](O[C@H]3O[C@H](CO)[C@H](O)[C@H](O)[C@H]3O)[C@H](O)[C@H]2O)c1 | 0.156 | 100 | 0.1 (≈ 0.189 µg/mL) | 16 | 0.009 (≈ 0.017 µg/mL) | 12 | –
7 | O=C(COCC(=O)NCCCO[C@@H]1O[C@H](CO)[C@H](O[C@H]2O[C@H](CO)[C@H](O)[C@H](O)[C@H]2O)[C@H](O)[C@H]1O)NCC#Cc1cccc(C#CCNC(=O)COCC(=O)NCCCO[C@@H]2O[C@H](CO)[C@H](O[C@H]3O[C@H](CO)[C@H](O)[C@H](O)[C@H]3O)[C@H](O)[C@H]2O)c1 | 0.293 | 225 | 0.05 (≈ 0.059 µg/mL) | 32 | 0.004 (≈ 0.00472 µg/mL) | 6 | –
